Screens as filed in PubChem.
XBP1 UPR activ = adaptive UPR (XBP1) activation; CHO-XBP1 luciferase reporter, IRE1-XBP1 UPR activation, luminescence; percent of tunicamycin response, DMSO as zero; activation, % at 20 µM; 330,000 compounds, 0.33% hits;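 active = versus positive control, 20 µM dose yields 30% or more activation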
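Material: CHO-XBP1 cells stably carrying IRE1-XBP1-driven luciferase reporter | Medium: F12 with 10% serum | Compound dosing: 20 µM single concentration, DMSO 1% | Incubation: Overnight seeding at 37 °C, 6 h compound treatment at 37 °C | Detection: Steady-Glo luminescence read | Read-out basis: % activation of reporter signal versus tunicamycin and DMSO controls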
697 NFkB inh = inhibitors of the PMA/ionomycin-induced NF-kB reporter in 697 B cells | 697 B-cell NF-kB luciferase reporter, 16 h | inhibition, % at 4 µM | AID 435022 | 330,000 compounds, 0.33% hits; in the data active = inhibition above about 35%
CHOP inhibitor = blocks CHOP induction under ER stress; CHO-K1 CHOP-promoter luciferase, tunicamycin-induced, 15-18 h; inhibition, % at 10 µM; 220,000 compounds, 3.8% hits;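 active = compounds that reduced the stress-induced luciferase reporter signal by more than about 70% of percent inhibition, limit read from the data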
Jurkat NFkB inh = inhibitors of the PMA/ionomycin-induced NF-kB reporter in Jurkat cells; 330,000 compounds, 0.53% hits; inhibition, % at 4 µM; PMA/ionomycin-induced NF-kB luciferase reporter, luminescence; AID 435003; in the data active = inhibition above about 50%
CHOP UPR activ = activators of apoptotic arm of unfolded protein response (CHOP); activation, % at 10 µM; CHO-CHOP luciferase reporter, UPR activation, luminescence; percent of tunicamycin response over DMSO baseline; 330,000 compounds, 0.34% hits;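 active = at 10 µM dose, activation of 40% or more, normalized to positive control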
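Test system: CHO CHOP reporter cells. Input: 500 CHO-CHOP cells per well. Medium: F12 with 10% FBS. Technique: luciferase luminescence. Measure: percent activation relative to tunicamycin control. Dosing: 10 µM compound, 0.5% DMSO. Timing: 16-18 h cell attachment, then 6 h compound exposure, 37 °C.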
CHOP confirm = confirmation of CHOP induction inhibitors | shares compounds with CHOP inhibitor | CHO-CHOP promoter luciferase reporter, tunicamycin-induced, luminescence | inhibition, % at 10 µM | 2,100 compounds, 45% hits | AID 504437;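 active = mean of three repeat readings of reporter signal inhibition above a set limit, cut at about 70% in these data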
Large screens that a line does not name were inactive (follow-up assays come after a bar, where shown); ! = not active in a repeat. The full list was thinned out, with hits kept by preference.

CCO/N=C(\N)c1[nH]ncc1Br	none
CCOC(=O)CNC(=O)COc1coc(CN2CCN(c3ccc(F)cc3)CC2)cc1=O	none (no result: CHOP inhibitor)
CCOP(=O)(OCC)c1nc(-c2ccc(Cl)cc2)oc1NCc1ccccc1	CHOP inhibitor 91.7
O=C(NC(=S)Nc1ccccn1)c1ccc([N+](=O)[O-])cc1	none
Cc1cc(N2C(=O)C=CC2=O)c([N+](=O)[O-])cc1C	CHOP inhibitor 108 | CHOP confirm inactive
Cc1ccc(-c2nnc(SCC(=O)NCCN3C(=O)CSC3=O)n2C)cc1	none (no result: CHOP inhibitor)
CCCCn1c(NC(=O)c2ccco2)c(S(=O)(=O)c2ccc(C)cc2)c2nc3ccccc3nc21	none (no result: XBP1 UPR activ, 697 NFkB inh, Jurkat NFkB inh, CHOP UPR activ)
O=C(N/N=C/c1ccco1)C1CCCC1	none (no result: CHOP inhibitor)
CCc1ccc(N2C(=O)CC(N3CCN(Cc4ccc5c(c4)OCO5)CC3)C2=O)cc1 (configuration not stated)	none
O=C(N=c1ccn(-c2nc3ccccc3nc2NS(=O)(=O)c2ccc(Cl)cc2)cc1)c1cccs1	CHOP inhibitor 98 | CHOP confirm inactive
CC(C)CN(C(=O)CC1CCCC1)c1c(N)n(Cc2ccccc2)c(=O)[nH]c1=O	none (no result: CHOP inhibitor)
Cc1occc1-c1nnc(SCC(=O)Nc2nc(C(C)(C)C)cs2)o1	CHOP inhibitor 103 | CHOP confirm inactive
CC1CCCC(C)N1S(=O)(=O)c1ccc(Cl)cc1 (configuration not stated)	none (no result: CHOP inhibitor)
CSc1ccc(CN2CCN(CC=C(C)C)C(CCO)C2)cc1 (configuration not stated)	none
COc1ccc(-c2ccc([C@H]3[C@H]4C=CC[C@@H](C)[C@@H]4C(=O)N3Cc3ccccc3)c(F)c2)cc1	none
O=C(NCc1ccccc1)c1onc(CS(=O)(=O)c2ccccn2)c1C(=O)NCc1ccccc1	none (no result: CHOP inhibitor)
COc1cccc(Nc2ncnc3c2cnn3-c2cccc(C)c2)c1	CHOP inhibitor 105 | CHOP confirm 130
COc1cc(/C=C2\CC/C(=C\c3cc(OC)c(O)c(OC)c3)C2=O)cc(OC)c1O	CHOP inhibitor 101 | CHOP confirm 101
Cc1nnc(NC(=O)c2sc3nc(-c4cccs4)cc(C(F)(F)F)c3c2N)s1	CHOP inhibitor 106 | CHOP confirm 94
CC1CCCCC1n1c(=S)[nH]c2ccccc2c1=O (configuration not stated)	CHOP inhibitor 103 | CHOP confirm inactive
Cc1ccccc1Oc1cc(-n2ncc(Cl)c(Cl)c2=O)ncn1	CHOP inhibitor 108 (no result: XBP1 UPR activ, 697 NFkB inh, Jurkat NFkB inh, CHOP UPR activ) | CHOP confirm 119
Cc1ccc(NC(=O)c2cnccn2)cc1C	none (no result: CHOP inhibitor)
Cn1c(CCNC(=O)c2ccc(Cl)c(Cl)c2)nnc1SCc1ccc(Cl)c(Cl)c1	CHOP inhibitor 100 | CHOP confirm inactive
N#CC(C#N)=C1C=CC=CN1/C(=C\c1ccccc1Cl)C(=O)c1ccccc1	CHOP inhibitor 107 (no result: XBP1 UPR activ, 697 NFkB inh, Jurkat NFkB inh, CHOP UPR activ) | CHOP confirm 125
COc1cc(/C=C2\COC/C(=C\c3cc(OC)c(OC)c(OC)c3)C2=O)cc(OC)c1OC	CHOP inhibitor 106 (no result: XBP1 UPR activ, 697 NFkB inh, Jurkat NFkB inh, CHOP UPR activ) | CHOP confirm 111
COc1ccc(CC(=O)Nc2nc(-c3ccc(OC)c(OC)c3)cs2)cc1OC	none (no result: CHOP inhibitor)
O=C(Cc1ccccc1)Nc1cccc(N2C(=O)C=CC2=O)c1	CHOP inhibitor 109 (no result: XBP1 UPR activ, 697 NFkB inh, Jurkat NFkB inh, CHOP UPR activ) | CHOP confirm 132
Cc1cc(NC(=O)c2ccccc2F)cc(C)c1OCC(=O)N1CCOCC1	none (no result: CHOP inhibitor)
O=C1NN=C(c2ccc(Cl)cc2)CC1c1cccc(Cl)c1 (configuration not stated)	CHOP inhibitor 102 | CHOP confirm inactive
CC(C)C(NS(=O)(=O)c1ccccc1)C(=O)N1CCN(C(=O)c2ccco2)CC1 (configuration not stated)	none (no result: CHOP inhibitor)
COC(=O)/C(=C(/F)Sc1cc(C)c(O)c(C)c1)C(F)(F)F	CHOP inhibitor 98 | CHOP confirm 118
CCCNCC1C(Oc2ccc(Cl)cc2Cl)C(=O)N1c1cccc(C)c1C (configuration not stated)	none
c1ccc(-c2noc(-c3ccncc3)n2)nc1	none
O=C(CCl)Nc1ccc(N=Nc2ccccc2)cc1	CHOP inhibitor 103 (no result: XBP1 UPR activ, 697 NFkB inh, Jurkat NFkB inh, CHOP UPR activ) | CHOP confirm inactive
Cc1ccc(N2C(=O)C3C4C=CC(CC4)C3C2=O)cc1[N+](=O)[O-] (configuration not stated)	none (no result: CHOP inhibitor)
O=C(Nc1nc(NC(=O)c2ccco2)n(-c2ccccc2)n1)c1ccccc1	CHOP inhibitor 106 | CHOP confirm inactive
COCCn1c(=NC(=O)/C=C/c2cccs2)sc2cc(NC(C)=O)ccc21	CHOP inhibitor 105 | CHOP confirm 79
COc1ccc(C/C(C)=N/NS(=O)(=O)c2ccc(Br)cc2)cc1	none
Cc1ccc(OCC(=O)N/N=C/c2cn[nH]c2-c2ccc(Cl)c(Cl)c2)cc1	CHOP inhibitor 99 | CHOP confirm 72
N=C1/C(=C\c2ccc(-c3ccc(C(=O)O)cc3)o2)C(=O)N=C2SC=C(c3ccccc3)N12	CHOP inhibitor 100.3 (no result: XBP1 UPR activ, 697 NFkB inh, Jurkat NFkB inh, CHOP UPR activ) | CHOP confirm inactive
O=C(Oc1c(CN2CCOCC2)cc(Cl)c2cccnc12)c1ccccc1	none
Cc1ccc(Nc2nc(Cl)c(C=O)s2)cc1Cl	CHOP inhibitor 96.1 | CHOP confirm inactive
CCCC(=O)NC(NC(=S)Nc1ccc(N=Nc2ccccc2)cc1)C(Cl)(Cl)Cl (configuration not stated)	CHOP inhibitor 100 | CHOP confirm 83
Cc1ccc(CNC(=O)C2CCC(CNc3nc(=S)[nH]c4ccccc34)CC2)cc1 (configuration not stated)	CHOP inhibitor 97.9 | CHOP confirm inactive
Cc1ccccc1N1CC(=O)N(c2ccccc2C)CC1=O	none
C/C=C/C1=CC(=O)C[C@H](c2ccc(Cl)cc2)C1	none (no result: CHOP inhibitor)
CC(=O)Nc1sc(N/N=C\c2ccccc2Cl)nc1-c1cccs1	CHOP inhibitor 103 | CHOP confirm inactive
C/C(=N/NC(=O)CNS(=O)(=O)c1ccccc1)c1ccc(Br)cc1	none (no result: CHOP inhibitor)
O=C(c1ccc(COc2ccc3ccccc3c2)o1)N1N=C(C(F)F)CC1(O)C(F)F (configuration not stated)	CHOP inhibitor 111.4 | CHOP confirm inactive
O=c1oc2ccccc2n1Cc1ccccc1F	none (no result: CHOP inhibitor)
CCCC/C(O)=C1\C(=O)CC(C)(C)CC1=Nc1ccccc1OC	none
NC(=O)OCC(COC(N)=O)c1ccccc1	CHOP inhibitor 97.0!
COc1ccccc1Nc1nc(NCC(C)C)nc(N)c1[N+](=O)[O-]	CHOP inhibitor 101 | CHOP confirm inactive
COc1ccc(C(=O)/C=C/C(=O)N(CC(=O)NCCC(C)C)Cc2cccs2)c(O)c1	CHOP inhibitor 106 (no result: XBP1 UPR activ, 697 NFkB inh, Jurkat NFkB inh, CHOP UPR activ) | CHOP confirm 113
O=[N+]([O-])c1ccccc1N/N=C\c1ccccc1Cl	none
